Results on seven compounds are retold here after ChEMBL document CHEMBL3407461 (J Med Chem, 2014).

The target of data set [1] is Adenosine receptor A3 (Mus musculus, UniProt Q61618). As to the kind of experiment: Displacement of [125I]I-AB-MECA from mouse A3 adenosine receptor expressed in HEK293 cells after 60 mins by liquid scintillation counting. The data set is classed as cell-based. (Loss of bound radioactivity is the signal in a displacement assay; it reports binding, not function.)
Data set [2] concerns Mus musculus. Put plainly: Antinociceptive activity in chronic constriction injury neutropathic pain CD-1 mouse model assessed as time for peak protection at 3 umol/kg, po. Type of data set: functional. The method in brief: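 Male CD-1 mice (25−30 g), chronic constriction injury of left sciatic nerve (Bennett model) under isoflurane. Dosed by gavage (3 μmol/kg, 0.2 mL) at peak mechano-allodynia on day 7; vehicle 10% DMSO in 0.5% methylcellulose. Paw withdrawal threshold (g) measured on the ipsilateral hind paw from 30 min to 5 h post dose. Expressed as % reversal, mean ± SEM over n animals.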

Data set [3] relates to Mus musculus. As to the kind of experiment: Antinociceptive activity in chronic constriction injury neutropathic pain CD-1 mouse model assessed as maximum protection on ipsilateral hind paw at 3 umol/kg, po after 30 mins to 5 hrs post dose relative to control. The data set is classed as functional. As to conditions: CD-1, po.
The test system of data set [4] is Mus musculus. As to the kind of experiment: Antinociceptive activity in chronic constriction injury neutropathic pain CD-1 mouse model at 3 umol/kg, po after 3 hrs post dose relative to control. Type of data set: functional.
Data set [5] relates to CHO. As to the kind of experiment: Selectivity ratio of Ki for mouse A3 adenosine receptor expressed in HEK293 cells to Ki for human recombinant A3 adenosine receptor expressed in CHO cells. The data set is classed as cell-based.
Data set [6] concerns the target Voltage-gated inwardly rectifying potassium channel KCNH2 (Homo sapiens, UniProt Q12809). As to the kind of experiment: Inhibition of human ERG by PDSP screening.
Data set [7] has as its system CHO. Put plainly: Selectivity ratio of IC50 for human ERG to IC50 for human recombinant A3 adenosine receptor expressed in CHO cells. The data set is classed as cell-based.
In data set [8] the target is T1, Adenosine receptor A1 (Homo sapiens) (UniProt P30542).
T1 sequence (whole entry): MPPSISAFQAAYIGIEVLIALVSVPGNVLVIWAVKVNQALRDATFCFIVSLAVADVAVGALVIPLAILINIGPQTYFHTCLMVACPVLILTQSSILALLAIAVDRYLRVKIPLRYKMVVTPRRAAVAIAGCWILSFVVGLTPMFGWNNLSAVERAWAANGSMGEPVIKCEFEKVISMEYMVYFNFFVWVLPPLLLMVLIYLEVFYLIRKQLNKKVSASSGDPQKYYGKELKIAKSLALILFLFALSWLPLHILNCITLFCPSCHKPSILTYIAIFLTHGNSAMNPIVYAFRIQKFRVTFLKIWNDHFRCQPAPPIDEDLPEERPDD
As to the kind of experiment: Displacement of [3H]R-PIA from human recombinant A1 adenosine receptor expressed in CHO cells at 10 uM after 60 mins by liquid scintillation counting. Type of data set: cell-based.

In data set [9] the target is Adenosine receptor A2a (Homo sapiens) (UniProt P29274). Put plainly: Displacement of [3H]CGS21680 from human recombinant A2A adenosine receptor expressed in HEK293 cells at 10 uM after 60 mins by liquid scintillation counting. The data set is classed as cell-based.
Adenosine receptor A2a (Homo sapiens), sequence (P29274 whole entry): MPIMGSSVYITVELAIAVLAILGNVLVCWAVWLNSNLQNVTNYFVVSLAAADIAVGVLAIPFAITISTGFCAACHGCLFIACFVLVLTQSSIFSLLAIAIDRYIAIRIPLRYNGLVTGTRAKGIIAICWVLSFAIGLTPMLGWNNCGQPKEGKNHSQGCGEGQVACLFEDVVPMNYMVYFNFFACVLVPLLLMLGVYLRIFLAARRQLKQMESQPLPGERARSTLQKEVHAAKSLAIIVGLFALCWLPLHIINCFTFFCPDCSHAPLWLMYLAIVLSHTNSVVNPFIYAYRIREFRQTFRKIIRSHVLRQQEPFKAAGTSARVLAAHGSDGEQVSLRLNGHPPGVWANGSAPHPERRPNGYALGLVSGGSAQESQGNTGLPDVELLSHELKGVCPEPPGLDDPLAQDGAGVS
For data set [10], the target named is Adenosine receptor A2a (Mus musculus) (UniProt Q60613). Put plainly: Displacement of [3H]CGS21680 from mouse A2A adenosine receptor expressed in HEK293 cells at 10 uM after 60 mins by liquid scintillation counting. The data set is classed as cell-based.
Adenosine receptor A2a (Mus musculus), sequence (Q60613 whole entry): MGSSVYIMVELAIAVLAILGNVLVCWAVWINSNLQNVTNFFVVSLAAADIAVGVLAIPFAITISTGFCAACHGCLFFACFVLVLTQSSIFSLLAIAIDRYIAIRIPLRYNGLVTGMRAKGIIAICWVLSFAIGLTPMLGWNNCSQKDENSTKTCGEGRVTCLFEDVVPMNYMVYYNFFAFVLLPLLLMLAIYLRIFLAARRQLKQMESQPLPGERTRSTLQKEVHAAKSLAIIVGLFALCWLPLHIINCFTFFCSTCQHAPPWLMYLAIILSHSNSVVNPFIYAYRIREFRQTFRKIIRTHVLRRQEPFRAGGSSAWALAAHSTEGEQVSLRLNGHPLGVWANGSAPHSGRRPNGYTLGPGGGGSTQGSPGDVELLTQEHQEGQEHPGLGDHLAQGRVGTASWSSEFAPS
Data set [11] has as its target T2, Adenosine receptor A3 (Mus musculus) (UniProt Q61618).
T2 sequence (whole entry): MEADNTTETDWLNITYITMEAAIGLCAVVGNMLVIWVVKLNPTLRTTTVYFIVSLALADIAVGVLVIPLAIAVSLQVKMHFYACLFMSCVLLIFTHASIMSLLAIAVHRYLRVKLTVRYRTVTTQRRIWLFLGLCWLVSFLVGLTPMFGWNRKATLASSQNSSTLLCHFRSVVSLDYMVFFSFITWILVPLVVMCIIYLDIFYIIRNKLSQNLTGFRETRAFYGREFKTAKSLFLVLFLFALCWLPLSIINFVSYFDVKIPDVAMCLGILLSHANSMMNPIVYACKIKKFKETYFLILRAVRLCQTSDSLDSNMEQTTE
As to the kind of experiment: Agonist activity at mouse A3 adenosine receptor expressed in HEK293 cells assessed as inhibition of forskolin-stimulated cAMP production after 15 mins relative to control. Type of data set: functional, cell-based. The method in brief: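 2 × 10^5 cells/tube, coincubated with forskolin 10 μM plus ligand for 15 min at 37 °C with shaking. Stopped with HCl. cAMP in supernatant measured by competitive binding.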
For orientation: Changes in cAMP serve as a functional read-out for many G protein-coupled receptors.

The target in data set [12] is T3, Cytochrome P450 1A2 (Homo sapiens, UniProt P05177).
T3 sequence (P05177 whole entry): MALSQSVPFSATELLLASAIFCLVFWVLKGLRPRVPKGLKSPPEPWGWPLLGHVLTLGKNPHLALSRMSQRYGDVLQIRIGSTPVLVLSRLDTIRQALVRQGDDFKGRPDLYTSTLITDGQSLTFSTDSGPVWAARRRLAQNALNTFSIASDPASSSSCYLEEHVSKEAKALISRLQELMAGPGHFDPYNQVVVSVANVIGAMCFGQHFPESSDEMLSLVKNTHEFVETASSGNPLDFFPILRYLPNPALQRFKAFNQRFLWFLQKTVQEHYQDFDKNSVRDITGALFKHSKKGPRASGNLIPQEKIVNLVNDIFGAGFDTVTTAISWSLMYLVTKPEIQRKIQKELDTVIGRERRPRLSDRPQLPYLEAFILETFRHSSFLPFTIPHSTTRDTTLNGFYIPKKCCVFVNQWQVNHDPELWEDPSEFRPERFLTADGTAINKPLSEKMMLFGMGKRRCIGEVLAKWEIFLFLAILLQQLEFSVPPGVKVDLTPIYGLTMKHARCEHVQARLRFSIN
Put plainly: Inhibition of CYP1A2 in human microsomes preincubated for 5 mins before substrate addition measured after 10 mins by LC/MS/MS analysis. Type of data set: ADME.

Data set [13] concerns the target Cytochrome P450 2C9 (Homo sapiens, UniProt P11712). Put plainly: Inhibition of CYP2C9 in human microsomes preincubated for 5 mins before substrate addition measured after 10 mins by LC/MS/MS analysis. Type of data set: ADME.
Data set [14] has as its target Cytochrome P450 2C19 (Homo sapiens, UniProt P33261). As to the kind of experiment: Inhibition of CYP2C19 in human microsomes preincubated for 5 mins before substrate addition measured after 10 mins by LC/MS/MS analysis. The data set is classed as ADME.
For data set [15], the target named is Cytochrome P450 2D6 (Homo sapiens, UniProt P10635). As to the kind of experiment: Inhibition of CYP2D6 in human microsomes preincubated for 5 mins before substrate addition measured after 10 mins by LC/MS/MS analysis. Type of data set: ADME.
For data set [16], the target named is Cytochrome P450 3A4 (Homo sapiens, UniProt P08684). Put plainly: Inhibition of CYP3A4 in human microsomes preincubated for 5 mins before substrate addition measured after 10 mins by LC/MS/MS analysis. Type of data set: ADME.
Cytochrome P450 3A4, sequence (P08684 whole entry): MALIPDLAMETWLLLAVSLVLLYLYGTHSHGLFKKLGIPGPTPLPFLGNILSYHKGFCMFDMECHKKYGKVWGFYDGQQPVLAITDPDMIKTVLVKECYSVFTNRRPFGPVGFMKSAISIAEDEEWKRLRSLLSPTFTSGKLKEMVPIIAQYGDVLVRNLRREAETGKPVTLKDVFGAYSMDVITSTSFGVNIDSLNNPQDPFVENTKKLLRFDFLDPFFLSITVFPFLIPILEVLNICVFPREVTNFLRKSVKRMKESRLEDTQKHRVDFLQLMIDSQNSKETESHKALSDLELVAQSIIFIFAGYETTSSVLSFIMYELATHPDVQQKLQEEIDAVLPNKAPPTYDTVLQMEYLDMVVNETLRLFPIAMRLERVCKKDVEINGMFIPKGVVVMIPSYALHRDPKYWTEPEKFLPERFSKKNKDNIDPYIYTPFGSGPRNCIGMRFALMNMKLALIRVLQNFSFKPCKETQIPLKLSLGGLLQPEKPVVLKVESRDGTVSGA
The subject of data set [17] is Liver microsome. Put plainly: Intrinsic clearance in human liver microsomes assessed per mg protein at 100 uM by LC-MS/MS analysis. The data set is classed as ADME. For orientation: Liver microsomes are a subcellular fraction often used to study metabolism.
For data set [18], the target named is Translocator protein (Homo sapiens) (UniProt P30536). As to the kind of experiment: Binding affinity to TSPO (unknown origin) by PDSP screening.
Translocator protein (Homo sapiens), sequence (P30536 whole entry): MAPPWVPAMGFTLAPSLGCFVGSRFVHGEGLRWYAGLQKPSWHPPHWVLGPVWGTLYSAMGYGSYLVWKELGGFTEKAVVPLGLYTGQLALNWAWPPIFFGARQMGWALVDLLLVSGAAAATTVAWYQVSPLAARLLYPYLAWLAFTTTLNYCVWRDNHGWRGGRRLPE
For data set [19], the target named is Sigma non-opioid intracellular receptor 1 (Homo sapiens) (UniProt Q99720). Put plainly: Binding affinity to sigma1 receptor (unknown origin) by PDSP screening.
Sigma non-opioid intracellular receptor 1 (Homo sapiens), sequence (Q99720 whole entry): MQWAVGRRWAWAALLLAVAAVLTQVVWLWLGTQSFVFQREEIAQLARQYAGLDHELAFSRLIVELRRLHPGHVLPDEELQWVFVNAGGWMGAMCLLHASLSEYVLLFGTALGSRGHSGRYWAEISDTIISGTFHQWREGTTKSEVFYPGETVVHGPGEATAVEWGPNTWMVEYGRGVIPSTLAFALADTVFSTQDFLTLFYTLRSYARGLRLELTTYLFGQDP
Data set [20] is filed under the species Homo sapiens. Put plainly: Binding affinity to sigma2 receptor (unknown origin) by PDSP screening.
The nature of data set [21]: Permeability across apical to basolateral side of human Caco2 cells expressing P-gp. As to conditions: caco-2. Type of data set: ADME, cell-based.
Data set [22] concerns the target T4, Adenosine receptor A1 (Mus musculus) (UniProt Q60612).
T4 sequence (whole entry): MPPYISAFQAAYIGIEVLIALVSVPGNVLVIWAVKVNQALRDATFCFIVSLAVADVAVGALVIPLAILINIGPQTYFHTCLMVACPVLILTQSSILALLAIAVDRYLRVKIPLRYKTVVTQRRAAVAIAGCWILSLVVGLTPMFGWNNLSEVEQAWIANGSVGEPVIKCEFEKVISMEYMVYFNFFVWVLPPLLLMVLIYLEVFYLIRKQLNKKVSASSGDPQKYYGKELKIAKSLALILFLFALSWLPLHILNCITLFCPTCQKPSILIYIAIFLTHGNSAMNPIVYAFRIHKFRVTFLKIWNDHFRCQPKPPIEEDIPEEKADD
As to the kind of experiment: Displacement of [125I]I-AB-MECA from mouse A1 adenosine receptor expressed in HEK293 cells at 10 uM after 60 mins by liquid scintillation counting.

Data set [23] deals with hERG (KCNH2) (Homo sapiens, UniProt Q12809). Put plainly: Inhibition of human ERG at 10 uM by PDSP screening.
hERG (KCNH2), sequence (Q12809 whole entry): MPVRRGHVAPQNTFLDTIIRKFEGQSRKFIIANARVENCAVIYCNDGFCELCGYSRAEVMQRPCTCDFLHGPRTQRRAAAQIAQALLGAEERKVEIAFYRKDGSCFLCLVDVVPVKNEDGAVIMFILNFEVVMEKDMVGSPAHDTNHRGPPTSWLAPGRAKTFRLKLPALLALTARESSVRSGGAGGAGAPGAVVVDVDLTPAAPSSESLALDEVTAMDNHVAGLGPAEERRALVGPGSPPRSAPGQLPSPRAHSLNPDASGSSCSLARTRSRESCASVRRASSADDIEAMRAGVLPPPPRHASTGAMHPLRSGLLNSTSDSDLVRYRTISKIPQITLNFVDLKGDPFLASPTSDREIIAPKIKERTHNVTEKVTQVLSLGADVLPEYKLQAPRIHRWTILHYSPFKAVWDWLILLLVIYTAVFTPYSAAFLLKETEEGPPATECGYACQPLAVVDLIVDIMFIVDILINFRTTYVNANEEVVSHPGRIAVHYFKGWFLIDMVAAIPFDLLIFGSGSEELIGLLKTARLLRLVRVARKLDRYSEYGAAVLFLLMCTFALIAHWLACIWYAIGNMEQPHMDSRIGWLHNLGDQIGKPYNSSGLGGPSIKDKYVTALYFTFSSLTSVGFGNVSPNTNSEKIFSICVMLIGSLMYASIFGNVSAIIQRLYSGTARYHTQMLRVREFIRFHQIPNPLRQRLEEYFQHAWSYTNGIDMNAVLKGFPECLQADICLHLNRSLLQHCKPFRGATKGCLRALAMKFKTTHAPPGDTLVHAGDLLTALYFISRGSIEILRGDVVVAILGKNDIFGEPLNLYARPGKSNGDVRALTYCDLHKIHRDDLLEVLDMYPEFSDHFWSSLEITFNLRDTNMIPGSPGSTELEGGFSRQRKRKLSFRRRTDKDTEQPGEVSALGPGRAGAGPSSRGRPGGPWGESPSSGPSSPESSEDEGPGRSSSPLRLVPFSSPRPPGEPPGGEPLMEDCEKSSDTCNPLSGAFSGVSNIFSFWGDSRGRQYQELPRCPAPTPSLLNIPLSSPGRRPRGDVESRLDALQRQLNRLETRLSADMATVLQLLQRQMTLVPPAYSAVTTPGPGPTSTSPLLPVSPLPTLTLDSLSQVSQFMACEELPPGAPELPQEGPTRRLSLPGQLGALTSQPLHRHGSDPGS

The pKi is −log10 of the Ki, conventionally taken in molar units. By Emax is commonly meant the maximal effect, on the per cent scale that the assay sets. As a reminder, the pIC50 is −log10 of the IC50, conventionally taken in molar units. A low value points to a high IC50. Usually inhibition stands for the percentage by which the read-out fell short of the control.

pIC50, pKi: −log10 of the molar value. The source made the active and inactive calls.

Voltage-gated inwardly rectifying potassium channel KCNH2, sequence (Q12809 whole entry): as above
Cytochrome P450 2C19, sequence (P33261 whole entry): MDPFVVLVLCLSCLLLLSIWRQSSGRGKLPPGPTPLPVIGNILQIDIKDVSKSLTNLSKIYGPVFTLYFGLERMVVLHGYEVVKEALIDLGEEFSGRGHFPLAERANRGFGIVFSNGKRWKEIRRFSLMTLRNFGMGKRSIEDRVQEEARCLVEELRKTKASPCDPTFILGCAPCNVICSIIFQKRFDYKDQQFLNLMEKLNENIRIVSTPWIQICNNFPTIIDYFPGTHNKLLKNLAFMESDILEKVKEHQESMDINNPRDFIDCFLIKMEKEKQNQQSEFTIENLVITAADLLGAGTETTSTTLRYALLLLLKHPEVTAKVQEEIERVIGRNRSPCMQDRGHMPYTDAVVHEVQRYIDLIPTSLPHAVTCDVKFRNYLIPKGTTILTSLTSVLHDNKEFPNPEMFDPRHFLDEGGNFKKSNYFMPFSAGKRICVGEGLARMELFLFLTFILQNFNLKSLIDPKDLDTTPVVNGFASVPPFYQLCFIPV
Cytochrome P450 2C9, sequence (P11712 whole entry): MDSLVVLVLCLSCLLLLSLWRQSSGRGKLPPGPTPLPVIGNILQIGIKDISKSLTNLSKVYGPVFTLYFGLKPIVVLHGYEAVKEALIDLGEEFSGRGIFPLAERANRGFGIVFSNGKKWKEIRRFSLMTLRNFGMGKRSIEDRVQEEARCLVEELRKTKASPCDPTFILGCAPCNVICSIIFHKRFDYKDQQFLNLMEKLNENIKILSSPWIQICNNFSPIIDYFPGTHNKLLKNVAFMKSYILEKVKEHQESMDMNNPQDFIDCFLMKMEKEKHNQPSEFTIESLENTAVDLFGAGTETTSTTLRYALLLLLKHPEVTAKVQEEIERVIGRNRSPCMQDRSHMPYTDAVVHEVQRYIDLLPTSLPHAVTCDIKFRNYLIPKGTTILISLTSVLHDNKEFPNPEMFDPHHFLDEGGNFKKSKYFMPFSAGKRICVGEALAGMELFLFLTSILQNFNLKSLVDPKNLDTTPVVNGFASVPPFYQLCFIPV

In the case of `CNC(=O)[C@@]12C[C@@H]1[C@@H](n1cnc3c(NC)nc(C#Cc4ccc(F)c(F)c4)nc31)[C@H](O)[C@@H]2O`, the negative-log Ki (pKi) in data set [1] is 7.07. In addition, the Time in data set [2] stood at 1 h. Also, the Emax at 3 µmol/kg in data set [3] was determined as 99%. In addition, in data set [4], the Activity was 28.7%. For the same compound, the Ratio Ki in data set [5] is more than 30. In [6], this compound had a pIC50 of 4.57. The Ratio IC50 in data set [7] is more than 10000.

On to `CNC(=O)[C@@]12C[C@@H]1[C@@H](n1cnc3c(NC)nc(C#Cc4ccc(Cl)s4)nc31)[C@H](O)[C@@H]2O`, for which the inhibition stood at 6% in [8], 24% in data set [9], 7% in [10] and 38% in data set [22]. The Time in data set [2] amounted to 0.5 h. Moreover, the Emax at 3 µmol/kg in [3] is 93.3%. The compound also returned an Activity in data set [4] of 82.8%. Besides, in [11], the Imax stood at 35%. The pIC50 is less than 5.00 in [12]; less than 5.00 in [13]; less than 5.00 in [14]; less than 5.00 in data set [15]; less than 5.00 in [16]; 4.89 in data set [6]. The same compound yielded a CLH in [17] of 3.69 µL/min. In addition, the outcome in data set [18], in [19] and in [20] was Active. Besides, the permeability entry in data set [21] is “permeable”.

In the case of `CNC(=O)[C@@]12C[C@@H]1[C@@H](n1cnc3c(NC)nc(C#Cc4ccco4)nc31)[C@H](O)[C@@H]2O`, the inhibition is 30% in data set [8], 18% in data set [9], 17% in data set [10] and 59% in [22]. Also, the Time in data set [2] is 1 h. For the same compound, the Emax at 3 µmol/kg in data set [3] is 100%. Besides, the Activity in data set [4] stood at 27.6%. In addition, the permeability entry in [21] was “permeable”. In addition, at 10 µM the inhibition in [23] was 21%.

As for `CNC(=O)[C@@]12C[C@@H]1[C@@H](n1cnc3c(NC)nc(C#Cc4cnn(C)c4)nc31)[C@H](O)[C@@H]2O`, the inhibition was 35% in data set [8], 12% in [9], 16% in data set [10] and 72% in [22]. In data set [2], the Time is 1 h. Moreover, the Emax at 3 µmol/kg in data set [3] came out at 87.3%. Also, testing at 10 µM in [23] gave an inhibition of 28%.

With `CNC(=O)[C@@]12C[C@@H]1[C@@H](n1cnc3c(NCc4cccc(Cl)c4)nc(C#Cc4ccc(F)c(F)c4)nc31)[C@H](O)[C@@H]2O`, in data set [2], the Time stood at 1 h. This compound registered an Activity in data set [4] of 23.7%. The pIC50 in data set [6] is 4.91. In [22], this compound displayed an inhibition of 16%.

Take `CNC(=O)[C@@]12C[C@@H]1[C@@H](n1cnc3c(NC)nc(C#Cc4ccccc4Cl)nc31)[C@H](O)[C@@H]2O`: the inhibition in [8] worked out at 22%. Also, in data set [2], the Time is 0.5 h. Also, the Emax at 3 µmol/kg in data set [3] came to 27.5%. Also, the Activity in data set [4] was found to be 10.6%. Further, in [5], the Ratio Ki is more than 30.

For `CNC(=O)[C@@]12C[C@@H]1[C@@H](n1cnc3c(NC)nc(C#Cc4cnccn4)nc31)[C@H](O)[C@@H]2O`, the results for the inhibition in data set [8], in data set [9] and in data set [10] were 37%, 25% and 12%, respectively. Further, the Time in data set [2] worked out at 1 h. Moreover, the Emax at 3 µmol/kg in [3] came to 100%. The Imax in data set [11] was determined as 30%. Also, the pIC50 in data set [12], in [13], in data set [14], in data set [15] and in data set [16] was less than 5.00 in each case. The CLH in data set [17] came out at 2.99 µL/min. The permeability entry in data set [21] is given as “impermeable”.
